Active and inactive are the calls of the source. The rule behind the calls is not given here.
What was measured:
LoVo = assay: Antiproliferative activity against human LoVo cells after 72 hrs by MTT assay; assay type: functional, cell-based
Outline: (§1)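 Cells kept in RPMI-1640 with 10% FBS at 37 °C, 5% CO2. Seeded at 5×10^3 cells/well and grown 24 h, then exposed 72 h at 37 °C to five concentrations (0.01, 0.1, 1, 10, 100 μM) in medium. MTT added for 4 h, formazan dissolved in DMSO, absorbance read at 490 nm. IC50 taken from a log plot of percent of control vs concentration; means ± SD of triplicate experiments.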

HeLa [1] = assay: Antiproliferative activity against human HeLa cells after 72 hrs by MTT assay; assay type: functional, cell-based; outline: as §1
HepG2 = assay: Antiproliferative activity against human HepG2 cells after 72 hrs by MTT assay; assay type: functional, cell-based; outline: as §1
A549 = assay: Antiproliferative activity against human A549 cells after 72 hrs by MTT assay; assay type: functional, cell-based; outline: as §1
HCT-116 = assay: Antiproliferative activity against human HCT116 cells after 72 hrs by MTT assay; assay type: functional, cell-based; outline: as §1
Aurora kinase A = target: T1, Aurora kinase A (Homo sapiens, UniProt O14965); assay: Inhibition of Aurora A (unknown origin) using kemptide as substrate after 30 mins by kinase-Glo luminescence method
T1 sequence (O14965 whole entry): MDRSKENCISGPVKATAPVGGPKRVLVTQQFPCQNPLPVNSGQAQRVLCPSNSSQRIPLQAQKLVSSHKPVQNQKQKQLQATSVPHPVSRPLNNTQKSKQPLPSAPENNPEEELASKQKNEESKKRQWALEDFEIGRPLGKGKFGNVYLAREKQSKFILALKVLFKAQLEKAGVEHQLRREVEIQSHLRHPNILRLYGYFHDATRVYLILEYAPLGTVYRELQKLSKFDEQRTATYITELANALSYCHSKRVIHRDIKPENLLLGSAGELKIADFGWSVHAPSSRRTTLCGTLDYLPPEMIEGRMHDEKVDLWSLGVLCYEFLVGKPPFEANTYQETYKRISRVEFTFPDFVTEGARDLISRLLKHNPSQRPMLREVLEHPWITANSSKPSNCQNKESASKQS
Outline: (§2)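 Luminescent kinase assay. Reaction buffer: 40 mM Tris pH 7.4, 10 mM MgCl2, 1 mM DTT, 0.1 mg/ml BSA, 10 μM ATP, 0.2 μg/ml kinase, 100 μM Kemptide. Compounds tested at 0.1, 1, 10, 100 and 1000 nM (diluted in PBS). Reactions ran 30 min at 37 °C, signal read by Kinase-Glo luminescence, IC50 fitted from the curves.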

Aurora kinase B [2] = target: T2, Aurora kinase B (Homo sapiens, UniProt Q96GD4); assay: Inhibition of Aurora B (unknown origin) using kemptide as substrate after 30 mins by kinase-Glo luminescence method; outline: as §2
HeLa [3] = assay: Cell cycle arrest in human HeLa cells assessed as accumulation at G1 phase at 0.5 uM after 24 hrs by propidium iodide staining based FACS analysis (reference value: 65.66%); assay type: functional
Outline: (§3)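 HeLa cells exposed 24 h to 0, 0.5, 2.0 or 5.0 μM. (1–5)×10^5 cells harvested, washed twice in PBS, fixed overnight or longer in 75% ice-cold ethanol, then washed three times in PBS. DNA stained 15 min in darkness with 1% Triton X-100, 0.01% RNase, 0.05% PI. Phase distribution measured by flow cytometry.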

HeLa [4] = assay: Cell cycle arrest in human HeLa cells assessed as accumulation at G1 phase at 2 uM after 24 hrs by propidium iodide staining based FACS analysis (reference value: 65.66%); assay type: functional; outline: as §3
HeLa [5] = assay: Cell cycle arrest in human HeLa cells assessed as accumulation at S phase at 2 uM after 24 hrs by propidium iodide staining based FACS analysis (reference value: 24.72%); assay type: functional; outline: as §3
HeLa [6] = assay: Cell cycle arrest in human HeLa cells assessed as accumulation at S phase at 0.5 uM after 24 hrs by propidium iodide staining based FACS analysis (reference value: 24.72%); assay type: functional; outline: as §3
[7] = target: T3, Aurora kinase A (Homo sapiens) (UniProt O14965); assay: Inhibition of Aurora A phosphorylation at Thr288 residue in human HeLa cells after 6 hrs by Western blot method; assay type: cell-based
T3 sequence (whole entry): T1 sequence (O14965 whole entry)
Outline: (§4)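 HeLa cells treated 6 h at 0, 0.5, 2.5 or 5.0 μM. Lysates (20–30 μg) resolved on 12% SDS-PAGE and blotted to PVDF. Probed overnight at 4 °C with antibodies to phospho-AurA Thr288, phospho-AurB Thr232 and total AurA/AurB. β-actin used as loading control. Values are mean ± SD versus control.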

HeLa [8] = assay: Cell cycle arrest in human HeLa cells assessed as accumulation at G2/M phase at 5 uM after 24 hrs by propidium iodide staining based FACS analysis (reference value: 9.63%); assay type: functional
HeLa [9] = assay: Cell cycle arrest in human HeLa cells assessed as accumulation at S phase at 5 uM after 24 hrs by propidium iodide staining based FACS analysis (reference value: 24.72%); assay type: functional
HeLa [10] = assay: Cell cycle arrest in human HeLa cells assessed as accumulation at G2/M phase after 24 hrs by propidium iodide staining based FACS analysis; assay type: functional; outline: as §3
Aurora kinase B [11] = target: T2, Aurora kinase B; assay: Inhibition of Aurora B phosphorylation at Thr232 residue in human HeLa cells after 6 hrs by Western blot method; assay type: cell-based; outline: as §4
HeLa [12] = assay: Downregulation of Cyclin-B1 protein level in human HeLa cells after 24 hrs by Western blot method; assay type: functional, cell-based
Outline: (§5)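 HeLa cells treated 24 h at 0, 0.5, 2.0 or 5.0 μM, or with VX-680 at 5.0 μM. Lysed in Tris-HCl pH 7.5/NP-40/SDS buffer with protease inhibitors, 20–30 μg protein run on 12% SDS-PAGE, transferred to PVDF, probed overnight at 4 °C with anti-cyclinB1 and anti-cdc2. β-actin served as loading control. Values are mean ± SD.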

HeLa [13] = assay: Cell cycle arrest in human HeLa cells assessed as accumulation at G2/M phase at 2 uM after 24 hrs by propidium iodide staining based FACS analysis (reference value: 9.63%); assay type: functional; outline: as §3
HeLa [14] = assay: Downregulation of Cdc2 protein level in human HeLa cells after 24 hrs by Western blot method; assay type: functional, cell-based; outline: as §5
[15] = target: T3, Aurora kinase A (Homo sapiens); assay: Inhibition of Aurora A phosphorylation at Thr288 residue in human HeLa cells at 5 uM after 6 hrs by Western blot method; assay type: cell-based; outline: as §4
HeLa [16] = assay: Cell cycle arrest in human HeLa cells assessed as accumulation at G1 phase at 5 uM after 24 hrs by propidium iodide staining based FACS analysis (reference value: 65.66%); assay type: functional
HeLa [17] = assay: Cell cycle arrest in human HeLa cells assessed as accumulation at G2/M phase at 0.5 uM after 24 hrs by propidium iodide staining based FACS analysis (reference value: 9.63%); assay type: functional; outline: as §3
Aurora kinase B [18] = target: T2, Aurora kinase B; assay: Inhibition of Aurora B phosphorylation at Thr232 residue in human HeLa cells at 5 uM after 6 hrs by Western blot method; assay type: cell-based; outline: as §4

T2 sequence (Q96GD4 whole entry): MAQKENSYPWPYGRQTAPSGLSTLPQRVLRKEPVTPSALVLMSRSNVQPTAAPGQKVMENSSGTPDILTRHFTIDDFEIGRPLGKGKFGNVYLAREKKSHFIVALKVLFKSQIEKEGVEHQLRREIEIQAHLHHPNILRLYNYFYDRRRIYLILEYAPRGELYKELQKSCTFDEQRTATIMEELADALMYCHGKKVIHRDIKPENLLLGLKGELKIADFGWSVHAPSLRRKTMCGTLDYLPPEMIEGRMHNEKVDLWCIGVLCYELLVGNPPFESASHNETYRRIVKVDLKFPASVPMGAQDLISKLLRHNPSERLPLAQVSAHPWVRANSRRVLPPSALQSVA

Structure (SMILES)	IC50 (LoVo; Homo sapiens, LoVo, 72 h)	IC50 (HeLa [1]; Homo sapiens, HeLa, 72 h)	IC50 (HepG2; Homo sapiens, HepG2, 72 h)	IC50 (A549; Homo sapiens, A549, 72 h)	IC50 (HCT-116; Homo sapiens, HCT-116, 72 h)	also measured
Cc1noc(C)c1-c1nn(Cc2ccc(C(=O)NC3CCCCC3)cc2)c(=O)c2ccccc12	82.2 µM	> 100 µM	> 100 µM	> 100 µM	> 100 µM	–
Cn1cc(-c2nn(Cc3ccc(C(=O)NC4CC(C)(C)N([O])C(C)(C)C4)cc3)c(=O)c3ccccc23)cn1	50.1 µM	27.7 µM	27.4 µM	37.3 µM	50.5 µM	IC50 (Aurora kinase A): 0.168 µM; IC50 (Aurora kinase B [2]): 0.134 µM
O=C(Nc1ccccc1Cl)c1ccc(Nc2nn(Cc3ccc(C(=O)NC4CCCCC4)cc3)c(=O)c3ccccc23)cc1	79.5 µM	87.3 µM	82.4 µM	> 100 µM	> 100 µM	–
Cn1cc(-c2nn(Cc3ccc(C(=O)NC4CCCC4)cc3)c(=O)c3ccccc23)cn1	23.7 µM	16.7 µM	84.3 µM	32.3 µM	14.3 µM	IC50 (Aurora kinase A): 0.583 µM; IC50 (Aurora kinase B [2]): 0.265 µM
Cn1cc(Nc2nn(Cc3ccc(C(=O)NC4CCCCC4)cc3)c(=O)c3ccccc23)cn1	5.3 µM	3.2 µM	8.3 µM	6.8 µM	5.4 µM	IC50 (Aurora kinase A): 0.145 µM; IC50 (Aurora kinase B [2]): 0.132 µM
Cc1noc(C)c1-c1nn(Cc2ccc(C(=O)N3CCCCC3)cc2)c(=O)c2ccccc12	> 100 µM	> 100 µM	97.3 µM	86.2 µM	> 100 µM	–
O=C(NC1CCCCC1)c1ccc(Cn2nc(Nc3ccc(C(=O)N4CCOCC4)cc3)c3ccccc3c2=O)cc1	54.5 µM	23.2 µM	40.4 µM	64.3 µM	48.2 µM	–
Cc1noc(C)c1-c1nn(Cc2ccc(C(=O)NC3CC3)cc2)c(=O)c2ccccc12	> 100 µM	> 100 µM	> 100 µM	> 100 µM	> 100 µM	–
Cn1cc(-c2nn(Cc3ccc(C(=O)N4CCOCC4)cc3)c(=O)c3ccccc23)cn1	52.3 µM	> 100 µM	> 100 µM	73.3 µM	> 100 µM	–
Cn1cc(-c2nn(Cc3ccc(C(=O)N4CCCCC4)cc3)c(=O)c3ccccc23)cn1	77.1 µM	65.5 µM	73.1 µM	67.4 µM	73.9 µM	–
Cc1noc(C)c1-c1nn(Cc2ccc(C(=O)NC3CCN(C)CC3)cc2)c(=O)c2ccccc12	> 100 µM	> 100 µM	> 100 µM	> 100 µM	84.9 µM	–
CN1CCC(NC(=O)c2ccc(Cn3nc(-c4cnn(C)c4)c4ccccc4c3=O)cc2)CC1	83.3 µM	28.5 µM	47.3 µM	54.3 µM	69.5 µM	IC50 (Aurora kinase A): 0.183 µM; IC50 (Aurora kinase B [2]): 0.105 µM
Cn1cc(-c2nn(Cc3ccc(C(=O)NC4CC4)cc3)c(=O)c3ccccc23)cn1	48.2 µM	40 µM	> 100 µM	51.2 µM	20.1 µM	–
Cc1noc(C)c1-c1nn(Cc2ccc(C(=O)N3CCOCC3)cc2)c(=O)c2ccccc12	84.4 µM	> 100 µM	> 100 µM	> 100 µM	> 100 µM	–
Cn1cc(-c2nn(Cc3ccc(C(=O)NC4CCCCC4)cc3)c(=O)c3ccccc23)cn1	2.6 µM	2.2 µM	4.6 µM	3.3 µM	3.8 µM	Activity (HeLa [3]): 34.87%; Activity (HeLa [4]): 5.98%; Activity (HeLa [5]): 12.83%; IC50 (Aurora kinase A): 0.118 µM; Activity (HeLa [6]): 30.47%; inhibition [7]: Dose-dependent effect; Activity (HeLa [8]): 87.17%; Activity (HeLa [9]): 5.48%; Activity (HeLa [10]): Dose-dependent effect; inhibition (Aurora kinase B [11]): Dose-dependent effect; Activity (HeLa [12]): Dose-dependent effect; Activity (HeLa [13]): 81.19%; Activity (HeLa [14]): Dose-dependent effect; inhibition [15]: Active; Activity (HeLa [16]): 7.34%; IC50 (Aurora kinase B [2]): 0.08 µM; Activity (HeLa [17]): 34.66%; inhibition (Aurora kinase B [18]): Active
Cc1noc(C)c1-c1nn(Cc2ccc(C(=O)NC3CCCC3)cc2)c(=O)c2ccccc12	> 100 µM	> 100 µM	> 100 µM	> 100 µM	> 100 µM	–
Cc1noc(C)c1-c1nn(Cc2ccc(C(=O)NC3CC(C)(C)N([O])C(C)(C)C3)cc2)c(=O)c2ccccc12	–	–	–	–	–	IC50 (LoVo; lovo): 41.2 µM; IC50 (HeLa [1]; hela): 83.5 µM; IC50 (HepG2; hepg2): 85.1 µM; IC50 (A549; a549): 84.3 µM; IC50 (HCT-116; hct-116): 36.8 µM
Cc1cc(Nc2nn(Cc3ccccc3)c(=O)c3ccccc23)n[nH]1	22.2 µM	6.3 µM	11.3 µM	42.6 µM	22.7 µM	–

Source: ChEMBL document CHEMBL4219251, “Synthesis and biological evaluation of 2,4-disubstituted phthalazinones as Aurora kinase inhibitors” (Bioorg Med Chem, 2018)
